The values that follow come from ChEMBL document CHEMBL4480378, “Amide linked redox-active naphthoquinones for the treatment of mitochondrial dysfunction” (2019).

Calls of active or inactive are those of the source. No cut-off for these calls is given here. Bounds are passed on as bounds.

Experiment [1] relates to HepG2. Briefly: Cytoprotection against rotenone-induced mitochondrial dysfunction in human HepG2 cells assessed as acute ATP rescue at 10 uM co-treated with rotenone for 1 hr by luciferase-based assay relative to control. The experiment is classed as functional. The method, boiled down:
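HepG2 cells, 15 000 per well, attached overnight; after 24 h co-incubated with quinone (10 µM) and rotenone (10 µM) for 1 hour in glucose-free growth media. ATP then measured immediately by luciferase reaction, expressed as percentage of untreated (no rotenone) control.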

The nature of experiment [2]: Ratio of IC50 for cytotoxicity against rat RGC5 cells to IC50 for cytotoxicity against human HepG2 cells.
For experiment [3], the system named is HepG2. Briefly: Cytoprotection against rotenone-induced mitochondrial dysfunction in human HepG2 cells assessed as increase in cell viability by measuring ATP levels at 10 uM preincubated for 48 hrs followed by rotenone-induction and measured after 24 hrs by luciferase-based assay. The experiment is classed as functional. In short, it runs like this: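 5000 HepG2 cells per well preincubated with quinone (10 µM) for 2 days, then challenged with rotenone (1 µM) for 6 hours in HBSS. Post-incubated with quinone alone in HBSS for a further 24 h. Viability read as ATP content by luciferase reaction, as percentage of untreated (no rotenone) control. 3 independent experiments, n = 6 wells each; error bars SD.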

The species named for a further experiment is Rattus norvegicus. The experiment can be described thus: Cytoprotection against rotenone-induced mitochondrial dysfunction in rat RGC5 cells assessed as increase in cell viability by measuring ATP levels at 10 uM preincubated for 48 hrs followed by rotenone-induction and measured after 24 hrs by luciferase-based assay. The experiment is classed as functional.

A short description of experiment [4]: Electrochemical behavior of the compound assessed as redox potential (Eox) corrected toward saturated calomel reference electrode by cyclic voltammetry.
A short description of experiment [5]: Electrochemical behavior of the compound assessed as redox potential (Ered) corrected toward saturated calomel reference electrode by cyclic voltammetry.

In the case of `COc1ccc(CC2=C(C)C(=O)c3ccccc3C2=O)cc1OC`, the Activity in the experiment with HepG2 [1] is listed as 60 - 90%. Further, in experiment [2], the “Ratio IC50” value is on record as 2.

Take `COC(=O)[C@H](NC(=O)CCCC1=C(C)C(=O)c2ccccc2C1=O)c1ccccc1`: the Activity in the experiment with HepG2 [3] is given as 90 - 100%.

On to `CC1=C(CC[C@@H](C)[C@H]2CC[C@H]3[C@@H]4CC[C@@H]5C[C@H](O)CC[C@]5(C)[C@H]4C[C@H](O)[C@]23C)C(=O)c2ccccc2C1=O`, for which the “Ratio IC50” value in experiment [2] is on record as 2.

For the compound `CC1=C(CCCC(=O)N[C@@H](CC(C)C)C(=O)OC(C)(C)C)C(=O)c2ccccc2C1=O`, in the experiment with HepG2 [3], the result was inactive. Further, in the experiment with HepG2 [1], the Activity is given as 90%.

Turning to `CCCCOC(=O)CCC1=C(C)C(=O)c2ccccc2C1=O`, in the experiment with HepG2 [1], the Activity is listed as under 30%. Besides, the “Ratio IC50” value in experiment [2] came to 2.

Turning to `CC1=C(CCCC(=O)N[C@H](CO)Cc2ccccc2)C(=O)c2ccccc2C1=O`, the Activity with HepG2 [3] and in the experiment with HepG2 [1] was 100% in each case.

As for `CCCCCCCC/C=C\CCCCCCCC1=C(C)C(=O)c2ccccc2C1=O`, the “Ratio IC50” value in experiment [2] is recorded as 2.

As for `COC(=O)[C@@H](NC(=O)CCCC1=C(C)C(=O)c2ccccc2C1=O)c1ccccc1`, the Activity with HepG2 [3] is reported as 90 - 100%.

As to `CC1=C(CCCCCC(=O)O)C(=O)c2ccccc2C1=O`, the outcome with HepG2 [3] was Active. In addition, the Activity in the experiment with HepG2 [1] is 60 - 90%.

For `COc1ccc(CCNC(=O)CCCC2=C(C)C(=O)c3ccccc3C2=O)cc1OC`, the Activity in the experiment on HepG2 [3] and in the experiment on HepG2 [1] was 100% each time.

Consider `CC1=C(CCCC(=O)NCCc2ccc(O)cc2)C(=O)c2ccccc2C1=O`, for which the Activity in the experiment on HepG2 [3] and with HepG2 [1] was 100% throughout.

With `CC1=C(CCC(=O)O)C(=O)c2ccccc2C1=O`, in the experiment on HepG2 [3], the outcome was Active. For the same compound, the Activity in the experiment on HepG2 [1] is given as 60 - 90%. In experiment [2], the “Ratio IC50” value was 2.

Take `CC(=O)CCC1=C(C)C(=O)c2ccccc2C1=O`: the result in the experiment with HepG2 [3] and in the experiment listed under Rattus norvegicus was Active. For the same compound, the Activity with HepG2 [1] is 60 - 90%. The “Ratio IC50” value in experiment [2] was 2.

As for `CCCCOC(=O)CCCC1=C(C)C(=O)c2ccccc2C1=O`, the Activity with HepG2 [1] was under 30%. Besides, the “Ratio IC50” value in experiment [2] was found to be 2.

In the case of `CC1=C(CCCC(=O)N2CCC[C@H]2C(=O)O)C(=O)c2ccccc2C1=O`, the Activity in the experiment on HepG2 [1] is reported as 5 - 70%.

In the case of `COC1=C(OC)C(=O)C(CCCCCCCCCCO)=C(C)C1=O` [IDEBENONE], the Activity in experiment [4] was -0.637 V; with HepG2 [1], 60 - 90%; in experiment [5] it was -0.714 V.

On to `CC1=C(CCCc2ccccc2)C(=O)c2ccccc2C1=O`, for which, in experiment [2], the “Ratio IC50” value was 2.

As for `CC1=C(CCCCCCCCCCO)C(=O)c2ccccc2C1=O`, the Activity is -0.768 V in experiment [4] and -0.845 V in experiment [5]. The result with HepG2 [3] and in the experiment listed under Rattus norvegicus was Active. In addition, the “Ratio IC50” value in experiment [2] is 2.

Turning to `CC1=C(CCCC(=O)N[C@@H](Cc2ccccc2)C(=O)OC(C)(C)C)C(=O)c2ccccc2C1=O`, the Activity in the experiment on HepG2 [3] is given as 90 - 100%.

In the case of `CC1=C(CCC(C)C)C(=O)c2ccccc2C1=O`, the “Ratio IC50” value in experiment [2] is listed as 2.

Regarding `CC1=C(CCC(C)O)C(=O)c2ccccc2C1=O` (stereo unspecified), the outcome with HepG2 [3] and in the experiment filed under Rattus norvegicus was Active. Further, the Activity with HepG2 [1] is recorded as 60 - 90%. The “Ratio IC50” value in experiment [2] is reported as 2.

Consider `CC1=C(CC(C)CCCC(C)C)C(=O)c2ccccc2C1=O` (stereo unspecified), for which the Activity in the experiment on HepG2 [1] is on record as 60 - 90%. The “Ratio IC50” value in experiment [2] is 2.

On to `CC1=C(CCCC(=O)N[C@@H](Cc2ccc(O)cc2)C(=O)OC(C)(C)C)C(=O)c2ccccc2C1=O`, for which the outcome in the experiment with HepG2 [3] was inactive. Besides, the Activity in the experiment on HepG2 [1] worked out at 90%.

Consider `CC1=C(CCCC(=O)N[C@@H](CC(C)C)C(=O)O)C(=O)c2ccccc2C1=O`, for which the Activity in the experiment with HepG2 [1] is 5 - 70%.

For `CCCCCCCCCCC1=C(C)C(=O)c2ccccc2C1=O`, the outcome with HepG2 [3] and in the experiment filed under Rattus norvegicus was inactive. The “Ratio IC50” value in experiment [2] worked out at 2.

For the compound `CCCCCCC1=C(C)C(=O)c2ccccc2C1=O`, the result with HepG2 [3] and in the experiment filed under Rattus norvegicus was Active. For the same compound, in the experiment with HepG2 [1], the Activity is reported as 60 - 90%. Besides, the “Ratio IC50” value in experiment [2] is recorded as 2.

As to `CC1=C(CCCC(=O)N2CCC[C@H]2C(=O)OC(C)(C)C)C(=O)c2ccccc2C1=O`, in the experiment with HepG2 [3], the Activity is listed as 90 - 100%.

Turning to `CC1=C(CCCCC(=O)O)C(=O)c2ccccc2C1=O`, the result with HepG2 [3] was Active. For the same compound, the Activity in the experiment with HepG2 [1] is recorded as 60 - 90%.

On to `C=CCCCCCCCCC1=C(C)C(=O)c2ccccc2C1=O`, for which, in the experiment on HepG2 [1], the Activity was 60 - 90%. In addition, in experiment [2], the “Ratio IC50” value is recorded as 2.

As to `CCCCCCOC(=O)CCCC1=C(C)C(=O)c2ccccc2C1=O`, the Activity in the experiment with HepG2 [1] was under 30%. In addition, the “Ratio IC50” value in experiment [2] is reported as 2.

For `CC1=C(CCC(F)(F)F)C(=O)c2ccccc2C1=O`, in the experiment with HepG2 [1], the Activity is 60 - 90%.

As for `C=CCCC1=C(C)C(=O)c2ccccc2C1=O`, the Activity in the experiment with HepG2 [1] was 60 - 90%. Moreover, the “Ratio IC50” value in experiment [2] is recorded as 2.

For the compound `CCOC(=O)CCCC1=C(C)C(=O)c2ccccc2C1=O`, the Activity with HepG2 [1] was under 30%. Further, the “Ratio IC50” value in experiment [2] is 2.

With `CC1=C(CCC2CCCC2)C(=O)c2ccccc2C1=O`, the Activity in the experiment on HepG2 [1] is recorded as 60 - 90%. Besides, the “Ratio IC50” value in experiment [2] was 2.

Turning to `CCCCCCOC(=O)CCC1=C(C)C(=O)c2ccccc2C1=O`, the Activity in the experiment with HepG2 [1] is given as under 30%. The “Ratio IC50” value in experiment [2] is reported as 2.

On to `CC1=C(CCCC(=O)NCC(=O)OC(C)(C)C)C(=O)c2ccccc2C1=O`, for which the Activity in the experiment on HepG2 [3] is 90 - 100%.

In the case of `CCC[C@H](NC(=O)CCCC1=C(C)C(=O)c2ccccc2C1=O)C(=O)OC(C)(C)C`, in the experiment on HepG2 [3], the Activity is on record as 90 - 100%.

As for `CC1=C(CCCC(=O)N[C@@H](Cc2ccc(OC(=O)CCCC3=C(C)C(=O)c4ccccc4C3=O)cc2)C(=O)OC(C)(C)C)C(=O)c2ccccc2C1=O`, the Activity with HepG2 [3] is 90 - 100%.

For `CC1=C(CCCCCCCCC2CO2)C(=O)c2ccccc2C1=O` (stereo unspecified), the Activity in the experiment with HepG2 [1] is 60 - 90%. Besides, the “Ratio IC50” value in experiment [2] is listed as 2.

Take `CC1=C(CC2CCC(=O)O2)C(=O)c2ccccc2C1=O` (stereo unspecified): the Activity with HepG2 [1] is on record as 60 - 90%. Also, the “Ratio IC50” value in experiment [2] is recorded as 2.

For `COC(=O)[C@H](Cc1ccccc1)NC(=O)CCCC1=C(C)C(=O)c2ccccc2C1=O`, the Activity in the experiment with HepG2 [3] was 90 - 100%.

For `CCCCCCCCC1=C(C)C(=O)c2ccccc2C1=O`, the outcome with HepG2 [3] and in the experiment filed under Rattus norvegicus was Active. Besides, in the experiment on HepG2 [1], the Activity is on record as 60 - 90%. Moreover, the “Ratio IC50” value in experiment [2] worked out at 2.

Regarding `CC1=C(CCCC(=O)N[C@@H](Cc2ccccc2)C(=O)O)C(=O)c2ccccc2C1=O`, the Activity in the experiment with HepG2 [3] is given as 90 - 100%; with HepG2 [1] it was 5 - 70%.

On to `CCCCCCCC1=C(C)C(=O)c2ccccc2C1=O`, for which the result in the experiment with HepG2 [3] and in the experiment filed under Rattus norvegicus was Active. Further, the Activity in the experiment on HepG2 [1] is given as 60 - 90%. Besides, the “Ratio IC50” value in experiment [2] came out at 2.

Turning to `CC1=C(CCCC(=O)NCCc2c[nH]c3ccccc23)C(=O)c2ccccc2C1=O`, the Activity in the experiment with HepG2 [3] and in the experiment on HepG2 [1] was 100% in each case.

Turning to `CC1=C(CC(C)(O)C(F)(F)F)C(=O)c2ccccc2C1=O` (stereo unspecified), the Activity in the experiment on HepG2 [1] was 60 - 90%.

For `CCOC(=O)CCC1=C(C)C(=O)c2ccccc2C1=O`, the result with HepG2 [3] was inactive. Moreover, in the experiment on HepG2 [1], the Activity is under 30%. The outcome in the experiment filed under Rattus norvegicus was Active. Also, the “Ratio IC50” value in experiment [2] was 2.
